From PubChem
In the library only some 3% were active in any assay of this set; here they are far more common.
Apaf1 inhib = blocks human Apaf-1 apoptosome activity; 330,000 compounds, 0.71% hits; inhibition, % at 20 µM; O14727; reconstituted apoptosome caspase-3 activity, DEVD-Rh110 fluorescence; active = inhibition of at least 40% at 20 µM;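 also: plate controls were DMSO wells for no effect and DEVD-CHO caspase inhibitor wells for full effect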
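Material: reconstituted apoptosome with Apaf-1, cytochrome c, caspase-9, procaspase-3, dATP; medium: pH 7.5 Hepes buffer with CHAPS, BSA, DTT; also added: cytochrome c and DEVD-Rh110 substrate; timing: 30 min plus 50 min, RT; signal: Rh110 fluorescence intensity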
MEKK2wt PB1 HTS = raises or lowers MEK5 binding to wildtype human MEKK2 PB1 domain. binding response (% of control), % at 10 µM. bead flow cytometry, Alexa488-MEK5 binding to MEKK2 WT; actives lie on both sides. Q9Y2U5. 290,000 compounds, 1.1% hits; in the data active = binding response below about 67% or above about 130%; inconclusive = no clear call, values can overlap the other calls; inactive = in between
UCH37 inh = inhibitors of human deubiquitinating enzyme UCH37. purified proteasome/UCH37, Ub-AMC cleavage fluorescence. inhibition, % (no concentration beside the values). 330,000 compounds, 0.33% hits. AID 588478;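 active = mean inhibition over replicate wells above about 20%, limit read from the data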;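 also: 0% = compound-free wells with enzyme and 100% = wells lacking proteasome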
Target sequence (Q9Y5K5 whole entry, looked up): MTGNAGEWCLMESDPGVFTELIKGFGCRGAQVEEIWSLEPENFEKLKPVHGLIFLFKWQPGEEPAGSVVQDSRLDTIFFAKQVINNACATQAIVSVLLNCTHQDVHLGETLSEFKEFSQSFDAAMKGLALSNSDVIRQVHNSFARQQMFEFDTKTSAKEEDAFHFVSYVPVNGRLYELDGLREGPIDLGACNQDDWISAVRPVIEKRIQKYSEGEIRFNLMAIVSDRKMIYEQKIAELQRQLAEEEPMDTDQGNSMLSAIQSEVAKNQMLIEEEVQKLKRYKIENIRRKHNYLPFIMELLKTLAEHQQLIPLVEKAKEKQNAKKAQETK
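Signal – fluorescence, ex 355 nm, em 460 nm · System – Proteasome-bound UCH37 · Input – 0.15 nM proteasome as dispensed · Timing – 30 min preincubation with enzyme, 25 min cleavage at room temperature · Read-out basis – percent inhibition of cleavage signal versus uninhibited and no-proteasome wells · Medium – Tris-HCl pH 7.4 with ATP-MgCl2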
UBC13 polyUb = inhibitors of human UBC13 polyubiquitin chain formation; TR-FRET; inhibition, % at 20 µM; 330,000 compounds, 0.47% hits; AID 485273; in the data active = inhibition above about 45%, passing the limit was not always enough; inconclusive = no clear call, values can overlap the other calls
Target sequence (P61088 whole entry, looked up): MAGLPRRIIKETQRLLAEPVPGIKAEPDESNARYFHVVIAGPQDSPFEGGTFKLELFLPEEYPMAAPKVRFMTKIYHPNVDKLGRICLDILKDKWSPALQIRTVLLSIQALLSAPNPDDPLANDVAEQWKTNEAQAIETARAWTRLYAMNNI
MEKK3 PB1 HTS = raises or lowers MEK5 binding to the human MEKK3 PB1 domain; bead-based flow cytometry, Alexa488-MEK5 binding to MEKK3; actives lie on both sides; 0 = blocked by unlabeled MEK5, 100 = vehicle; binding response (% of control), % at 10 µM; 290,000 compounds, 1.4% hits; Q99759;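 active = binding response more than 3 SD above or below the average of its plate-row segment, actives on both sides; inconclusive = wells at one plate position flagged as instrument error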;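 also: Alexa488 bead fluorescence after subtracting the streptavidin-only scavenger bead signal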
MEKK2 mut-MEK5 = signal of MEK5 binding to mutant human MEKK2 PB1 domain | AID 1530 | bead flow cytometry, Alexa488-MEK5 binding to MEKK2 mutant | percent response, % at 10 µM | 290,000 compounds, 0.35% hits; in the data active = percent response above about 24%, passing the limit was not always enough
MEKK2wt confirm = raises or lowers MEK5 binding to wildtype human MEKK2, retest; bead flow cytometry, Alexa488-MEK5 binding to MEKK2 WT; actives lie on both sides; AID 1892; 5,900 compounds, 2.4% hits; shares compounds with MEKK3 PB1 HTS; binding response (% of control), % at 10 µM; in the data active = binding response below about 16% or above about 210%; inactive = in between
MEKK2mut confirm = signal of MEK5 binding to mutant human MEKK2, retest. percent response, % at 10 µM. 5,900 compounds, 2% hits. bead flow cytometry, Alexa488-MEK5 binding to MEKK2 mutant. AID 1893. shares compounds with MEKK3 PB1 HTS; in the data active = percent response mostly above about 71%, no sharp cut-off; inactive = mostly below about 38%;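 also: higher means compound restores mutant binding toward wildtype level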
MEKK3 confirm = MEKK3-MEK5 PB1 inhibition, single concentration confirmation | 5,900 compounds, 1.8% hits | shares compounds with MEKK3 PB1 HTS | AID 1894 | binding response (% of control), % at 10 µM | bead flow cytometry, Alexa488-MEK5 binding to MEKK3; stronger effect = lower value;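 active = binding response below 72% of control, or above a set upper limit, though filed actives all read lower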;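 also: 100% = DMSO only wells and 0% = binding blocked by excess unlabeled MEK5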
* marks the source's active call; other numbers are inactive results; i = inactive; u = inconclusive; x = not tested or not shown; [ ] = remark or other dose.

SMILES	Apaf1 inhib	MEKK2wt PB1 HTS	UCH37 inh	UBC13 polyUb	MEKK3 PB1 HTS	MEKK2 mut-MEK5	MEKK2wt confirm	MEKK2mut confirm	MEKK3 confirm
CC(C)n1nc(C(=O)NC2CCCCCC2)c2ccccc2c1=O	19	x	2	-6	x	x	x	x	x
COc1ccccc1NC(=O)C(C)OC(=O)CN1C(=O)C2CC=CCC2C1=O (centres undefined)	-4	x	1	5	x	x	x	x	x
N#CNC(=Nc1cccc(F)c1)SCc1cccc(F)c1	-19	107	3	1	136*	1	105	2	100
Cc1nc(-n2nnc(CO)c2CO)nc2c1CCC2	0	116	2	-7	138*	4	93	-3	100
CC1CN(S(=O)(=O)c2ccc(C(=O)N3CCc4ccccc43)cc2)CC(C)O1 (centres undefined)	9	x	1	-9	x	x	x	x	x
O=C(Cn1cccc1C(=O)c1ccccc1)NCCN1CCCCCC1	21	171*	-2	20	115	25*	157	30	104
Nc1cccc2c1nnn2C1OC(CO)C(O)C(O)C1O (centres undefined)	1	96	-10	4	82	0	x	x	x
O=C(Cn1cc(SCc2cccc(Cl)c2)c2ccccc21)N1CCOCC1	5	111	3	11	140*	1	101	-17	98
O=c1sc2ccccc2c(N2CCCCC2)c1[N+](=O)[O-]	2	102	6	-11	102	8	x	x	x
O=C(CCCOc1cccc(Br)c1)NC1CCC(O)CC1 (centres undefined)	5	98	2	5	99	14	x	x	x
COc1ccccc1N1CCN(C(=O)CSc2nc3ncnc(N)c3[nH]2)CC1	-10	103	3	25	105	2	x	x	x
Nc1nc(Nc2ccccc2)n[nH]1	5	71	0	2	74*[inhibitor]	8	101	11	102
Cc1c(NC(=O)COc2c(F)c(F)c(F)c(F)c2F)c(=O)n(-c2ccccc2)n1C	1	97	1	4	97	0	x	x	x
CC(=O)Nc1nnc(C2=COCCO2)o1	-20	78	5	0	58*[inhibitor]	-4	101	-1	99
CCc1cc[n+](CC(=O)Nc2ccc(Cl)cc2Cl)cc1	0	4.0*[inhibitor]	1	10	3.0*[inhibitor]	-4	108	4	101
Cc1ccc(N(CC(=O)NC2CCCC2)C(=O)c2ccc(C)s2)cc1	11	97	2	0	92	-6	x	x	x
O=C1/C(=N\S(=O)(=O)c2cccs2)C([n+]2cccc(Cc3ccccc3)c2)=C([O-])c2ccccc21	34	100	11	-105	102	23	x	x	x
Cc1ccc(NC(=O)Cn2nc(C(=O)O)c3ccccc3c2=O)cc1S(=O)(=O)N1CCCCCC1	x	x	4	x	x	x	x	x	x
CCOC(=O)c1c(NC(=O)c2ccc(-n3cnnn3)cc2)sc2c1CCCC2	x	97	-54	x	94	-1	x	x	x
COc1cc(/C=C/C(=O)OCC(=O)Nc2cc(C(F)(F)F)ccc2N2CCOCC2)ccc1O	8	104	-4	1	152*	0	105	-1	104
C/C(=N\NC(=O)c1cc(O)cc(O)c1)c1ccc(NC(=O)Cc2ccccc2)cc1	8	68*[inhibitor]	x	30	71*[inhibitor]	-7	63	-17	70*
O=c1[nH]c(C2CCN(S(=O)(=O)c3ccc(F)cc3)CC2)nc2c1nnn2Cc1ccc2c(c1)OCCO2	13	95	6	-4	94	-14	x	x	x
CCCCn1c(NC(=O)c2ccccc2)c(C#N)c2nc3ccccc3nc21	x	x	-126	x	x	x	x	x	x
CCn1c(C)c(C2=CCN(S(=O)(=O)c3ccc(C)cc3)CC2)c2ccccc21	15	6.0*[inhibitor]	0	1	85	1	104	5	103
O=C(C[n+]1ccccc1)Nc1ccccc1	-14	x	1	-2	x	x	x	x	x
SMILES	Apaf1 inhib	MEKK2wt PB1 HTS	UCH37 inh	UBC13 polyUb	MEKK3 PB1 HTS	MEKK2 mut-MEK5	MEKK2wt confirm	MEKK2mut confirm	MEKK3 confirm
c1ccc(-c2nnc3sc(Cc4cccs4)nn23)cc1	30	97	-1	-13	95	1	x	x	x
Cc1ccc(NC(=O)CSc2nc3ccccc3c(=O)n2CCCN2CCCCC2)cc1C	55*	149*	4	19	101	4	142	22	108
CCN(CC)S(=O)(=O)c1ccc(C)c(NC(=O)Cn2c(=O)cnc3ccccc32)c1	2	107	-12	-1	160*	0	100	0	102
O=C(COc1ccc(Br)cc1CNCCc1ccccc1)NCc1ccccc1	-5	145*	3	7	100	6	150	35	112
COc1cc(C=NNC(=O)C2(O)c3ccccc3-c3ccccc32)ccc1O	x	x	0	x	x	x	x	x	x
CCOc1cc(N2CCOCC2)c(OCC)cc1NC(=O)c1ccc(OCc2c(C)noc2C)c(OC)c1	6	105	-12	-9	131*	1	104	6	102
CN(C)C(=O)N1CCC(C(=O)NCc2ccccc2)CC1	-4	-2.0*[inhibitor]	0	-5	1.0*[inhibitor]	-20	96	-5	98
Cn1nc(C(=O)NC2CCCN(Cc3ccccc3F)C2)c2ccccc2c1=O (centres undefined)	9	100	1	-13	103	2	x	x	x
NS(=O)(=O)c1ccc(CNC(=O)c2ccc3ccccc3n2)cc1	-5	103	1	6	105	5	x	x	x
COC(=O)c1[nH]c2ccccc2c1NC(=O)CN1CCC(C(N)=O)(N2CCCCC2)CC1	5	113	-5	4	111	14	x	x	x
CCOC(=O)c1ccc(N2C(=O)C(O)=C(C(C)=O)C2c2ccc([N+](=O)[O-])cc2)cc1 (centres undefined)	1	101	15	-25	107	1	x	x	x
C#CCOCCOCCOCCNc1nc(N2CCN(C(=O)[C@H]([C@@H](C)CC)n3cc([C@@H](N)Cc4ccc(O)cc4)nn3)CC2)nc(N2CCN(C(=O)[C@H](Cc3cc4ccccc4[nH]3)n3cc([C@@H](N)C(C)CC)nn3)CC2)n1 (some centres undefined)	49*	237*	x	78*	113	91*	216*	68	112
O=C(CNc1cccc2ccccc12)NN=Cc1ccc([N+](=O)[O-])cc1	x	x	0	x	x	x	x	x	x
O=C(CSc1nnnn1Cc1ccccc1)N1CCN(c2ccccc2)CC1	6	x	3	-5	x	x	x	x	x
Cc1cc(N/N=C/c2cccc(Cl)c2)nc(NCc2ccccc2)n1	19	149*	x	18	99	35	174	52	110
